# Data from ChEMBL document CHEMBL2086252, “Syntheses and evaluation of anticonvulsant activity of novel branched alkyl carbamates” (J Med Chem, 2012).
# Activity calls are given as the source filed them. The rule behind the calls is not given here.
# Legend:
# [1] = Neurotoxicity in ip dosed Sprague-Dawley albino rat assessed as minimal motor impairment by rotarod test; format: toxicity, organism-based; details: in vivo
# How it was run: (§1)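 Quantitative testing: rats dosed orally or ip in MES and scMet tests, and mice dosed ip, including the 6 Hz (32 mA) psychomotor seizure test. ED50 and TD50 were reported in mg/kg with ranges in parentheses. Protective index was calculated as TD50/ED50.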
# Rattus norvegicus [2] = experiment: Anticonvulsant activity in po dosed Sprague-Dawley albino rat assessed as protection against subcutaneous metrazol-induced seizures; format: functional; how it was run: as §1
# Rattus norvegicus [3] = experiment: Ratio of ED50 for po dosed Sprague-Dawley albino rat to ED50 for ip dosed Sprague-Dawley albino rat by maximal electroshock-induced seizure test; format: functional
# Mus musculus [4] = experiment: Anticonvulsant activity in albino CF1 mouse assessed as protection against maximal electroshock-induced seizures at 30 mg/kg, ip after 0.5 hrs; format: functional, organism-based; set-up: dose 30 mg/kg
# How it was run: (§2)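 Mice dosed ip at 30, 100 or 300 mg/kg, then tested 0.5 h and 4 h after administration in the MES or scMet test. Protection was recorded as animals protected over animals tested. Neurotoxicity was recorded as motor impairment or sedation, as animals affected over animals tested.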
# Rattus norvegicus [5] = experiment: Anticonvulsant activity in Sprague-Dawley albino rat assessed as protection against maximal electroshock-induced seizures at 30 mg/kg, po after 30 mins; format: functional, organism-based; set-up: dose 30 mg/kg
# How it was run: (§3)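 Rats dosed orally. Anti-MES protection was scored as animals protected over animals tested at each time after dosing. Neurotoxicity was scored as motor impairment or sedation, as animals affected over animals tested.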
# Rattus norvegicus [6] = experiment: Protective index, ratio of TD50 for po dosed Sprague-Dawley albino rat by rotarod test to ED50 for po dosed Sprague-Dawley albino rat by subcutaneous metrazol seizures test; format: functional
# How it was run: (§4)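 Protective index calculated as TD50/ED50, with TD50 and ED50 taken from the same species and dosing route.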
# Mus musculus [7] = experiment: Anticonvulsant activity in albino CF1 mouse assessed as protection against maximal electroshock-induced seizures at 300 mg/kg, ip after 4 hrs; format: functional, organism-based; set-up: dose 300 mg/kg; how it was run: as §2
# Rattus norvegicus [8] = experiment: Anticonvulsant activity in Sprague-Dawley albino rat assessed as protection against maximal electroshock-induced seizures at 30 mg/kg, po after 4 hrs; format: functional, organism-based; set-up: dose 30 mg/kg; how it was run: as §3
# Mus musculus [9] = experiment: Anticonvulsant activity in albino CF1 mouse assessed as protection against subcutaneous metrazol-induced seizures at 100 mg/kg, ip after 0.5 hrs; format: functional, organism-based; set-up: dose 100 mg/kg; how it was run: as §2
# Mus musculus [10] = experiment: Neurotoxicity in albino CF1 mouse assessed as minimal motor impairment at 30 mg/kg, ip after 4 hrs by rotarod test; format: toxicity, organism-based; set-up: dose 30 mg/kg, route intraperitoneal; details: in vivo; how it was run: as §2
# Mus musculus [11] = experiment: Neurotoxicity in albino CF1 mouse assessed as minimal motor impairment at 100 mg/kg, ip after 0.5 hrs by rotarod test; format: toxicity, organism-based; set-up: dose 100 mg/kg, route intraperitoneal; details: in vivo; how it was run: as §2
# Mus musculus [12] = experiment: Protective index, ratio of TD50 for ip dosed albino CF1 mouse by rotarod test to ED50 for ip dosed albino CF1 mouse by maximal electroshock seizures test; format: functional; how it was run: as §4
# Rattus norvegicus [13] = experiment: Anticonvulsant activity in Sprague-Dawley albino rat assessed as protection against pilocarpine-induced status epilepticus at 65 mg/kg, ip; format: functional, organism-based; set-up: dose 65 mg/kg
# How it was run: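 Pilocarpine status epilepticus model in rats. Number and severity of convulsive seizures were observed behaviourally.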
# Rattus norvegicus [14] = experiment: Neurotoxicity in pilocarpine-induced status epilepticus Sprague-Dawley albino rat model assessed as minimal motor impairment at 100 mg/kg, ip after 1 hr by rotarod test; format: toxicity, organism-based; set-up: dose 100 mg/kg, route intraperitoneal; details: in vivo
# Mus musculus [15] = experiment: Neurotoxicity in albino CF1 mouse assessed as minimal motor impairment at 300 mg/kg, ip after 0.5 hrs by rotarod test; format: toxicity, organism-based; set-up: dose 300 mg/kg, route intraperitoneal; details: in vivo; how it was run: as §2
# Mus musculus [16] = experiment: Protective index, ratio of TD50 for ip dosed albino CF1 mouse by rotarod test to ED50 for ip dosed albino CF1 mouse by subcutaneous metrazol seizures test; format: functional; how it was run: as §4
# Mus musculus [17] = experiment: Anticonvulsant activity in ip dosed albino CF-1 mouse assessed as protection against 6 Hz psychomotor seizure; format: functional; details: albino CF-1, ip; how it was run: as §1
compound,measurement,setting,value
CCC(COC(N)=O)C(C)C (racemic),TD50,[1],58 mg/kg
same,ED50,Rattus norvegicus [2],35 mg/kg
same,Ratio ED50,Rattus norvegicus [3],4
same,Activity,Mus musculus [4],inactive
same,Activity,Rattus norvegicus [5],inactive
same,Ratio TD50/ED50,Rattus norvegicus [6],14
same,Activity,Mus musculus [7],inactive
same,Activity,Rattus norvegicus [8],inactive
same,Activity,Mus musculus [9],inactive
same,Activity,Mus musculus [10],Non-toxic
same,Activity,Mus musculus [11],Non-toxic
same,Ratio TD50/ED50,Mus musculus [12],1.5
same,Activity,Rattus norvegicus [13],Active
same,Activity,Rattus norvegicus [14],Non-toxic
same,Activity,Mus musculus [15],Toxic
same,Ratio TD50/ED50,Mus musculus [16],2.9
same,ED50,Mus musculus [17],33 mg/kg
